Screens from PubChem BioAssay.
CHO parental Ca – counter-screen for OX1R antagonists: effect in parental CHO cells. inhibition, % at 5.6 µM. 0.63% of 330,000 active. parental CHO-K1, ATP-induced calcium, Fluo-8 fluorescence. AID 463079;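 active = inhibition above that plate's mean sample inhibition plus 3 SD, cut at about 26% in these data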;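 also: 0% = ATP-challenged DMSO wells and 100% = DMSO wells without ATP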
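Test system: parental CHO cells; detection: calcium-sensitive Fluo-8 fluorescence; evaluation: percent inhibition of calcium signal; also added: ATP as calcium-mobilizing challenge; repeats: one well per compound; control set: ATP-challenged DMSO wells low, unchallenged DMSO wells high; compound: single nominal dose of 5.6 µM per compound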
TAAR1 agonist – human TAAR1 agonism | Q96RJ0 | CHO RD-HGA16 TAAR1, Fluo-8 calcium fluorescence; vehicle wells 0%, saturating PEA agonist 100% | AID 624467 | 0.99% of 360,000 active | activation, % at 3 µM;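 active = activation above the mean activation of all test compounds in the run plus 3 SD, cut at about 38% in these data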
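Test system: RD-HGA16 (CHO) cells co-expressing Gα16 and hTAAR1 / Benchmarks: DMSO vehicle as 0%, PEA at EC100 as 100% / Repeats: no replicates (n 1) / Measure: % activation from peak over basal fluorescence ratio, DMSO-to-PEA scaled / Timing: 17-24 h plating, Fluo-8 75 min 37 °C, 30 min RT / Technique: kinetic Fluo-8 calcium fluorescence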
OX1R antag-1 – antagonists of human orexin 1 receptor (OX1R); OX1R-expressing cells, FRET antagonist read-out; inhibition, % at 6.6 µM; 1.8% of 330,000 active; in the data active = inhibition mostly above about 38%, no sharp cut-off; inactive = mostly below about 40%;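 also: 0% = agonist challenge alone and 100% = reference antagonist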
Target sequence (O43613 whole entry, looked up): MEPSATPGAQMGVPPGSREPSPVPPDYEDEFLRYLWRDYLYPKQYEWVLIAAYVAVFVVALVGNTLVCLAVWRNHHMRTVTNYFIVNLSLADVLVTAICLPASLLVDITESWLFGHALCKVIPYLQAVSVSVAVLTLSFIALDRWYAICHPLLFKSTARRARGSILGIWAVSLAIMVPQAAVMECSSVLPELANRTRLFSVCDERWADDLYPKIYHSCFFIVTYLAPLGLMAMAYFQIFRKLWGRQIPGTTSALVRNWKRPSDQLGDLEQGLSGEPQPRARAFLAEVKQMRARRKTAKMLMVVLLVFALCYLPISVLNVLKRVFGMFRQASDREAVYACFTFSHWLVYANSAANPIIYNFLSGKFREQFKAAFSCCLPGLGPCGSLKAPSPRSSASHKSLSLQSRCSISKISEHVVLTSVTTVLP
OX1R antag-2 – antagonists of human orexin 1 receptor. inhibition, % at 5 µM. CHO/OX1R cells, Fluo-8 calcium fluorescence, orexin A. 0.43% of 330,000 active;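 active = inhibition above its plate's threshold, mean inhibition of all tested compounds on the plate plus 3 SD, cut at about 37% in these data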;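 also: 0% = orexin A challenge wells and 100% = SB-334867-A antagonist wells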
TAAR1 antag – antagonists of human TAAR1. Q96RJ0. AID 624466. inhibition, % at 3 µM. 1.5% of 360,000 active. CHO RD-HGA16 TAAR1, Fluo-8 calcium fluorescence, antagonist;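 active = inhibition above a per-plate cutoff, the mean inhibition of test compounds on that plate plus 3 SD, cut at about 49% in these data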;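 also: 0% = DMSO plus EC80 beta-PEA response and 100% = DMSO alone without agonist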
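Material: RD-HGA16 CHO cells with stable hTAAR1 and Gα16; Dosing: single nominal final test compound concentration of 3 µM; Schedule: seeding 17-24 h prior, 75-min 37 °C, 30-min RT dye loading; Detection: kinetic Fluo-8 calcium fluorescence measurement; Measure: % inhibition from peak post-agonist over basal fluorescence ratio; Benchmarks: vehicle and agonist controls.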
nonsel antag count – nonselective antagonism, TAAR1 counter-screen | shares compounds with TAAR1 antag | counterscreen cell line, calcium fluorescence, antagonist mode | inhibition, % at 3 µM | 77% of 2,400 active | AID 651780; in the data active = inhibition above about 22%;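 also: CHO-Ga16 host cells stimulated with ATP at an EC80 level; 0% = agonist EC80 plus vehicle and 100% = vehicle without agonist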
TAAR1 ant conf – human TAAR1 antagonism, confirmed; TAAR1-expressing cells, fluorescence antagonist read-out; AID 651785; shares compounds with TAAR1 antag; inhibition, % at 3 µM; 40% of 2,400 active; in the data active = inhibition above about 49%;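 also: CHO-Ga16 host cells challenged with agonist PEA near its EC80; 0% = agonist at EC80 plus vehicle and 100% = vehicle with no agonist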
Ga16 ag counter – counter-screen for TAAR1 antagonists: nonselective Ga16 agonists | 18% of 2,400 active | Ga16-expressing cells, calcium fluorescence, agonist counterscreen | activation, % at 3 µM | shares compounds with TAAR1 antag | AID 651953; in the data active = activation above about 12%;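 also: 0% = vehicle wells and 100% = saturating stimulus response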
TAAR1 ag count – TAAR1 agonism, antagonist counter-screen; shares compounds with TAAR1 antag; hTAAR1 cell line, fluorescence activation, agonist mode; activation, % at 3 µM; 2% of 2,400 active; AID 651955; in the data active = activation above about 37%;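 also: CHO cells stably expressing TAAR1 with calcium dye readout; 0% = DMSO vehicle and 100% = full agonist response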
* hit, by the source's call; · = no result given. An excerpt weighted towards active compounds, which were near 3.9% of everything screened.

SMILES	CHO parental Ca	TAAR1 agonist	OX1R antag-1	OX1R antag-2	TAAR1 antag	nonsel antag count	TAAR1 ant conf	Ga16 ag counter	TAAR1 ag count
COc1ccc(C2CC3(CC(C)(C)NC(=S)N3)Oc3cc(O)cc(C)c32)cc1 (stereo unspecified)	-21	1	4	-14	2	·	·	·	·
CCC(=O)N1CCN(c2ccc(NC(=O)COc3ccccc3[N+](=O)[O-])cc2)CC1	-16	21	20	-24	86*	32*	57*	14*	15
CCSc1nnc(-c2cccc(S(=O)(=O)N(CC)CC)c2)n1Cc1ccccc1	-10	11	9	-17	60*	31*	52*	8	6
CCOC(=O)[C@]12CCCC=C1N(Cc1ccc3c(c1)OCO3)C(=O)[C@H](CC(=O)N1CCCCC1)C2	·	2	·	·	15	·	·	·	·
COc1ccc(NC(=O)CC2C(=O)N(C)C(=S)N2CCc2ccc(F)cc2)cc1 (stereo unspecified)	-3	19	2	-14	58*	31*	50*	14*	11
O=C(CN1C(=O)c2cccnc2Oc2ccc(Cl)cc21)NCCCc1ccccc1	-17	8	28	-21	84*	32*	56*	9	9
CCOC(=O)C(C)N1C(=O)S/C(=C\c2ccc(-c3ccccc3C(=O)O)o2)C1=O (stereo unspecified)	4	3	3	-1	-5	·	·	·	·
CCC(CC)CN1CCC(CN2C(=S)NC[C@@H]2CC(C)C)CC1	·	0	·	·	-24	·	·	·	·
COc1ccc(CNC(=O)c2cc3ccccc3oc2=O)cc1	-20	4	8	-22	8	·	·	·	·
CC(OC(=O)c1ccccc1Br)C(=O)Nc1nc(-c2cccc([N+](=O)[O-])c2)cs1 (stereo unspecified)	-13	5	2	-16	6	·	·	·	·
CC(=O)CCc1ccc(OCC(=O)Nc2cccc(S(=O)(=O)N(C)c3ccccc3)c2)cc1	·	10	·	·	74*	35*	52*	11	8
CCSc1nc2ccccc2c(=O)n1CCc1ccc(OC)c(OC)c1	-20	4	16	-30	61*	30*	44	4	7
CCOC(=O)C1C(=O)C=C(c2ccccc2)CC1c1ccccc1 (stereo unspecified)	·	4	·	·	59*	30*	40	3	1
CCNC(=S)NNC(=O)c1cc(-c2ccc(OCC)cc2)nc2ccccc12	-33	8	3	-27	22	·	·	·	·
O=C(CCN1C(=O)/C(=C/c2cccs2)SC1=S)Nc1ccc(O)cc1	1	4	23	-9	15	·	·	·	·
COc1ccccc1/C=C/C(=O)Nc1cccc(S(=O)(=O)N2CCOCC2)c1	-22	9	10	-5	59*	24*	45	5	3
N#Cc1ccc(-c2c(-c3ccccc3)ncc3cc(F)ccc23)cc1	-29	1	12	-16	59*	18	44	1	3
CC(OC(=O)COc1ccc(Nc2ccccc2)cc1)C(=O)N(C)c1ccccc1 (stereo unspecified)	-4	5	38	-13	73*	30*	43	8	2
COc1cc(OC)cc(C(=O)Nc2cccc(NC(=O)c3cc(OC)cc(OC)c3)n2)c1	-11	14	27	-6	75*	27*	49*	8	5
COc1ccc2c(c1)c(CCN1C(=O)c3ccccc3C1=O)cn2C(=O)c1ccco1	-19	5	-1	-20	57*	12	32	2	4
CCOc1ccc(NCCC(O)c2ccc(F)cc2)cc1 (stereo unspecified)	-11	0	9	0	-4	·	·	·	·
Cc1cccc(NC(=O)c2nc[nH]c2C(=O)N(C)CCO)c1	·	3	·	·	2	·	·	·	·
COc1ccccc1CNC(=O)C(Cc1c[nH]c2ccccc12)NC(=O)OCc1ccccc1 (stereo unspecified)	4	14	32	1	63*	20	46	6	6
CCN1C(=O)C(CC(=O)Nc2ccc(OC)cc2)N(CCCN2CCN(c3ccc(F)cc3)CC2)C1=S (stereo unspecified)	-19	27	11	-12	66*	32*	45	17*	15
CCOC(=O)CC1(C)Oc2cc(Cl)ccc2N1S(=O)(=O)c1ccc(C)cc1 (stereo unspecified)	·	2	·	·	20	·	·	·	·
SMILES	CHO parental Ca	TAAR1 agonist	OX1R antag-1	OX1R antag-2	TAAR1 antag	nonsel antag count	TAAR1 ant conf	Ga16 ag counter	TAAR1 ag count
COc1ccccc1C(=O)NNC(=S)NC(=O)c1cc(OC)c(OC)c(OC)c1	1	30	22	12	18	·	·	·	·
O=C(Nc1cccc(Cl)c1Cl)c1ccc(-c2ccccc2)cc1	-6	15	14	-29	60*	35*	90*	9	12
Cc1csc(SCCn2c(N3CCN(c4ccccc4)CC3)nc3c2c(=O)[nH]c(=O)n3C)n1	-8	16	6	-10	54*	19	39	8	9
COCc1ccc(-c2c(-c3ccsc3)oc(=O)c3cc(OC)c(OC)cc23)cc1	-18	2	13	-22	58*	17	33	2	1
CC1Nc2ncnc(N3CCN(c4ccccc4)CC3)c2N(Cc2ccc(Cl)cc2)C1=O (stereo unspecified)	-9	26	13	-21	53*	22*	38	7	8
COC(=O)c1nccnc1N	·	-2	·	·	103*	3	1	1	3
CC(C)OC(=O)c1ccc(NC(=O)c2cncc(Br)c2)cc1	-13	20	25	-34	65*	27*	44	16*	15
c1ccc(SCc2cn(C[C@H]3CC[C@@H]([C@@H]4CC[C@H](Cn5cc(CSc6ccccc6)nn5)O4)O3)nn2)cc1	-7	32	16	-20	71*	37*	56*	14*	12
Cc1ccc([C@H]2C(C(=O)O)=CC[C@@H](c3ccc(Cl)cc3)N2S(=O)(=O)c2ccc(C)cc2)cc1	-6	6	39*	37	66*	11	46	2	1
CC(C)C(=O)N1CCC1(C)C(=O)NCc1ccc(C(C)(C)C)cc1 (stereo unspecified)	·	6	·	·	-11	·	·	·	·
